In ChEMBL document CHEMBL2390870, “Coumarin chalcone fibrates: a new structural class of lipid lowering agents” (2013):
The source made the active and inactive calls. The rule behind the calls is not given here.

Key:
Rattus norvegicus [1] = assay: Antihyperlipidemic activity in triton WR-1339-induced Charles-Foster rat assessed as decrease in plasma triglyceride level at 100 mg/kg, po after 18 hrs relative to control; format: functional; set-up: scale not given: the % may be the effect or the level left
How it was run: (§1)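 Male adult Charles Foster rats (200–225 g), six per group; hyperlipidemia induced by triton WR-1339 400 mg/kg i.p.; test agent macerated with 0.2% w/v gum acacia in water and given orally at the same time, with diet withdrawn; vehicle to controls. After 18 h, plasma was obtained by centrifugation at 2500 g, 4 °C, 10 min and diluted 1:3 in saline. Mean ± SD; Student's t-test.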

Rattus norvegicus [2] = assay: Antihyperlipidemic activity in triton WR-1339-induced Charles-Foster rat assessed as decrease in plasma phospholipid level at 100 mg/kg, po after 18 hrs relative to control; format: functional; set-up: scale not given: the % may be the effect or the level left; how it was run: as §1
Rattus norvegicus [3] = assay: Antihyperlipidemic activity in triton WR-1339-induced Charles-Foster rat assessed as decrease in plasma total cholesterol level at 100 mg/kg, po after 18 hrs relative to control; format: functional; set-up: scale not given: the % may be the effect or the level left; how it was run: as §1
Rattus norvegicus [4] = assay: Antihyperlipidemic activity in triton WR-1339-induced Charles-Foster rat assessed as increase in post heparin lipolytic activity at 100 mg/kg, po after 18 hrs by spectrophotometric analysis relative to control; format: functional
How it was run: (§2)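 Triton WR-1339 400 mg/kg i.p. in male Charles Foster rats (six per group), with test agent in 0.2% gum acacia given orally at the same time. Post-heparin plasma lipolytic activity read after 18 h as nmol free fatty acids formed/h/ml plasma; percent change; mean ± SD; t-test.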

Rattus norvegicus [5] = assay: Antihyperlipidemic activity in triton WR-1339-induced Charles-Foster rat assessed as decrease in plasma triglyceride level at 200 mg/kg, po after 18 hrs relative to control; format: functional; set-up: scale not given: the % may be the effect or the level left; how it was run: as §1
Rattus norvegicus [6] = assay: Antihyperlipidemic activity in triton WR-1339-induced Charles-Foster rat assessed as decrease in plasma LDL level at 100 mg/kg, po after 18 hrs; format: functional, organism-based; set-up: dose 100 mg/kg; how it was run: as §1
Rattus norvegicus [7] = assay: Antihyperlipidemic activity in triton WR-1339-induced Charles-Foster rat assessed as increase in post heparin lipolytic activity at 200 mg/kg, po after 18 hrs by spectrophotometric analysis relative to control; format: functional; how it was run: as §2
Rattus norvegicus [8] = assay: Antihyperlipidemic activity in triton WR-1339-induced Charles-Foster rat assessed as decrease in plasma phospholipid level at 50 mg/kg, po after 18 hrs relative to control; format: functional; set-up: scale not given: the % may be the effect or the level left; how it was run: as §1
Rattus norvegicus [9] = assay: Antihyperlipidemic activity in triton WR-1339-induced Charles-Foster rat assessed as increase in liver lipoprotein lipase activity at 100 mg/kg, po after 18 hrs; format: functional, organism-based; set-up: dose 100 mg/kg
Rattus norvegicus [10] = assay: Antihyperlipidemic activity in triton WR-1339-induced Charles-Foster rat assessed as decrease in plasma triglyceride level at 50 mg/kg, po after 18 hrs relative to control; format: functional; set-up: scale not given: the % may be the effect or the level left; how it was run: as §1
Rattus norvegicus [11] = assay: Antihyperlipidemic activity in triton WR-1339-induced Charles-Foster rat assessed as decrease in plasma phospholipid level at 200 mg/kg, po after 18 hrs relative to control; format: functional; set-up: scale not given: the % may be the effect or the level left; how it was run: as §1
Rattus norvegicus [12] = assay: Antihyperlipidemic activity in triton WR-1339-induced Charles-Foster rat assessed as increase in post heparin lipolytic activity at 50 mg/kg, po after 18 hrs by spectrophotometric analysis relative to control; format: functional; how it was run: as §2
Rattus norvegicus [13] = assay: Antihyperlipidemic activity in triton WR-1339-induced Charles-Foster rat assessed as increase in plasma HDL level at 100 mg/kg, po after 18 hrs; format: functional, organism-based; set-up: dose 100 mg/kg; how it was run: as §1
Rattus norvegicus [14] = assay: Antihyperlipidemic activity in triton WR-1339-induced Charles-Foster rat assessed as decrease in plasma total cholesterol level at 200 mg/kg, po after 18 hrs relative to control; format: functional; set-up: scale not given: the % may be the effect or the level left; how it was run: as §1
Rattus norvegicus [15] = assay: Antihyperlipidemic activity in triton WR-1339-induced Charles-Foster rat assessed as decrease in plasma total cholesterol level at 50 mg/kg, po after 18 hrs relative to control; format: functional; set-up: scale not given: the % may be the effect or the level left; how it was run: as §1
Rattus norvegicus [16] = assay: Antihyperlipidemic activity in triton WR-1339-induced Charles-Foster rat assessed as decrease in plasma VLDL level at 100 mg/kg, po after 18 hrs; format: functional, organism-based; set-up: dose 100 mg/kg; how it was run: as §1

| SMILES | Activity (Rattus norvegicus [1]) [%] | Activity (Rattus norvegicus [2]) [%] | Activity (Rattus norvegicus [3]) [%] | Activity (Rattus norvegicus [4]) [%] | other results |
| --- | --- | --- | --- | --- | --- |
| CCC(C)c1cc(/C=C/C(=O)c2ccc(OCC(=O)O)cc2)cc2cc(C(=O)O)c(=O)oc12 (stereo unspecified) | 9 | 9 | 8 | 3 | – |
| Cc1ccc(C)c(OCCCC(C)(C)C(=O)O)c1 [GEMFIBROZIL] | 33 | 30 | 32 | 19 | – |
| CCOC(=O)c1cc2cc(/C=C/C(=O)c3ccc(OC(C)C(=O)OCC)cc3)cc(C(C)CC)c2oc1=O (stereo unspecified) | 9 | 9 | 10 | 5 | – |
| Cc1cc(/C=C/C(=O)c2ccc(OC(C)C(=O)O)cc2)cc2cc(C(=O)O)c(=O)oc12 (stereo unspecified) | 25 | 24 | 26 | 17 | Activity (Rattus norvegicus [5]): 26%; Activity (Rattus norvegicus [6]): Active; Activity (Rattus norvegicus [7]): 17%; Activity (Rattus norvegicus [8]): 15%; Activity (Rattus norvegicus [9]): Active; Activity (Rattus norvegicus [10]): 14%; Activity (Rattus norvegicus [11]): 24%; Activity (Rattus norvegicus [12]): 12%; Activity (Rattus norvegicus [13]): Active; Activity (Rattus norvegicus [14]): 27%; Activity (Rattus norvegicus [15]): 16%; Activity (Rattus norvegicus [16]): Active |
| CCC(C)c1cc(/C=C/C(=O)c2ccc(OC(C)(C)C(=O)O)cc2)cc2cc(C(=O)O)c(=O)oc12 (stereo unspecified) | 9 | 8 | 8 | 4 | – |
| CCOC(=O)C(C)Oc1ccc(C(=O)/C=C/c2cc(C=O)c(O)c(C(C)CC)c2)cc1 (stereo unspecified) | 11 | 11 | 13 | 5 | – |
| CCOC(=O)c1cc2cc(/C=C/C(=O)c3ccc(OC(C)(C)C(=O)OCC)cc3)cc(C(C)CC)c2oc1=O (stereo unspecified) | 23 | 23 | 22 | 15 | Activity (Rattus norvegicus [5]): 25%; Activity (Rattus norvegicus [7]): 15%; Activity (Rattus norvegicus [8]): 16%; Activity (Rattus norvegicus [10]): 16%; Activity (Rattus norvegicus [11]): 24%; Activity (Rattus norvegicus [12]): 13%; Activity (Rattus norvegicus [14]): 23%; Activity (Rattus norvegicus [15]): 18% |
| CC(C)c1cc(/C=C/C(=O)c2ccc(OCC(=O)O)cc2)cc2cc(C(=O)O)c(=O)oc12 | 8 | 7 | 9 | 3 | – |
| CCOC(=O)c1cc2cc(/C=C/C(=O)c3ccc(OC(C)(C)C(=O)OCC)cc3)cc(C)c2oc1=O | 8 | 10 | 10 | 5 | – |
| CCOC(=O)C(C)Oc1ccc(C(=O)/C=C/c2cc(C)c(O)c(C=O)c2)cc1 (stereo unspecified) | 11 | 13 | 12 | 6 | – |
| CCOC(=O)c1cc2cc(/C=C/C(=O)c3ccc(OC(CC)C(=O)OCC)cc3)cc(C)c2oc1=O (stereo unspecified) | 14 | 15 | 14 | 10 | – |
| CCOC(=O)COc1ccc(C(=O)/C=C/c2cc(C)c3oc(=O)c(C(=O)OCC)cc3c2)cc1 | 8 | 8 | 6 | 2 | – |
| CCOC(=O)COc1ccc(C(=O)/C=C/c2cc(C(C)C)c3oc(=O)c(C(=O)OCC)cc3c2)cc1 | 22 | 20 | 21 | 15 | – |
| CCOC(=O)COc1ccc(C(=O)/C=C/c2cc(C(C)(C)C)c3oc(=O)c(C(=O)OCC)cc3c2)cc1 | 11 | 11 | 13 | 5 | – |
| CCOC(=O)CCCOc1ccc(C(=O)/C=C/c2cc(C(C)(C)C)c3oc(=O)c(C(=O)OCC)cc3c2)cc1 | 11 | 11 | 12 | 5 | – |
| CCOC(=O)CCCOc1ccc(C(=O)/C=C/c2cc(C)c3oc(=O)c(C(=O)OCC)cc3c2)cc1 | 16 | 17 | 19 | 12 | – |
| CCOC(=O)COc1ccc(C(=O)/C=C/c2cc(C(C)CC)c3oc(=O)c(C(=O)OCC)cc3c2)cc1 (stereo unspecified) | 11 | 12 | 11 | 8 | – |
| CCOC(=O)CCCOc1ccc(C(=O)/C=C/c2cc(C(C)CC)c3oc(=O)c(C(=O)OCC)cc3c2)cc1 (stereo unspecified) | 12 | 12 | 13 | 7 | – |
| CCOC(=O)c1cc2cc(/C=C/C(=O)c3ccc(OC(C)C(=O)OCC)cc3)cc(C)c2oc1=O (stereo unspecified) | 11 | 12 | 10 | 6 | – |
